# Data reported in ChEMBL document CHEMBL1158750, “Merosesquiterpenes from two sponges of the genus Dysidea” (2005).
# Assays:
# Format in all cases: functional
# Details in all cases: for CC50: read-out: LC50 (the source's name)
# MDA-MB-231 = experiment: Cytotoxicity against human MDA-MB-231 cells by SRB assay
# Procedure, shortened: (§1)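 Human tumor cell line (A-549 lung carcinoma, HT-29 colon adenocarcinoma, MDA-MB-231 mammary gland adenocarcinoma) growth and viability measured by colorimetric sulforhodamine B (SRB) staining. Parameters derived were GI50 (50% growth inhibition), TGI (total growth inhibition) and LC50 (50% cell killing).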
# A549 = experiment: Cytotoxicity against human A549 cells by SRB assay; procedure, shortened: as §1
# HT-29 = experiment: Cytotoxicity against human HT-29 cells by SRB assay; procedure, shortened: as §1
SMILES,GI50 (MDA-MB-231),GI50 (A549),TGI (MDA-MB-231),CC50 (MDA-MB-231),TGI (A549),CC50 (A549),GI50 (HT-29),TGI (HT-29),CC50 (HT-29)
CC1(C)CCC[C@]2(C)[C@@H](Cc3cc(O)ccc3O)[C@](C)(O)CC[C@@H]12,27.7 µM,17.4 µM,–,–,–,–,–,–,–
C=C1CCC[C@H]2[C@](C)(Cc3cc(OC(C)=O)ccc3O)[C@@H](C)CC[C@]12C,21 µM,25.5 µM,–,–,–,–,–,–,–
CC(=O)Oc1ccc(O)c(C[C@H]2C(C)=CC[C@H]3C(C)(C)CCC[C@]23C)c1O,10.5 µM,10.5 µM,11 µM,11.8 µM,11 µM,11.8 µM,11.3 µM,12.6 µM,14 µM
CC1=CC[C@H]2C(C)(C)CCC[C@]2(C)[C@H]1C[C@H]1C(=O)C=C[C@@H]1O [DYSIENONE],15.2 µM,12.9 µM,16.5 µM,17.9 µM,13.6 µM,14.2 µM,13.6 µM,14.2 µM,15.2 µM
